This note sets out measurements from ChEMBL document CHEMBL1926517, “C-terminal tetrapeptides inhibit Aβ42-induced neurotoxicity primarily through specific interaction at the N-terminus of Aβ42” (J Med Chem, 2011).

Active and inactive are the calls of the source. The calls are words filed in the database; no cut-off is given here. Residues, ends and D or L forms follow the SMILES beside them.

Data set [1] relates to PC-12. The experiment in a line: Neuroprotective activity in rat PC12 cells assessed as inhibition of amyloid-beta (1 to 42)-induced cell death after 24 hrs by MTT assay. The class given is functional, cell-based. The following applies: for IC50: PC-12, 24 h. In short, it runs like this:
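NGF-differentiated PC-12 cells (100 ng/mL, 48 h) were given 10 μM Aβ42 plus peptide at 1:1, 1:2, 1:5 and 1:10 ratios for 24 h, and read by MTT. Viability was scaled to 1 μM staurosporine full kill (100% loss), with NaOH-matched vehicle and medium as negative controls. IC50 from dose–response, ≥3 independent experiments × 6 replicates, mean ± SEM.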
(In general: Formazan colour is commonly taken as a measure of viable cells.)

Data set [2] relates to PC-12. The experiment in a line: Neuroprotective activity in rat PC12 cells assessed as inhibition of amyloid-beta (1 to 42)-induced cell death after 24 hrs by LDH release assay. As to conditions: PC-12, 24 h. The class given is functional, cell-based. In short, it runs like this: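 PC-12 cells were differentiated with NGF (100 ng/mL, 48 h), then exposed to Aβ42 alone or Aβ42:peptide mixtures at 1:1, 1:2, 1:5 and 1:10 ratios. Cell death was measured by LDH release (membrane integrity kit). IC50 was taken from the dose–response, ≥3 independent experiments with 6 replicates each, mean ± SEM.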

The subject of data set [3] is PC-12. The experiment in a line: Neuroprotective activity in rat PC12 cells assessed as inhibition of staurosporine-induced cell death after 24 hrs by MTT assay. The class given is functional, cell-based. In short, it runs like this:
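Differentiated PC-12 cells (NGF 100 ng/mL, 48 h) exposed to 0.2 μM staurosporine, with or without varying tetrapeptide concentrations, for 24 h. Viability was read by MTT. Mean ± SEM, ≥3 independent experiments with 5 replicates per point.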

Data set [4] relates to PC-12. The experiment in a line: Neuroprotective activity in rat PC12 cells assessed as inhibition of alpha-synuclein-induced cell death after 24 hrs by MTT assay. The class given is functional, cell-based. In short, it runs like this: (§1)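 NGF-differentiated PC-12 cells (100 ng/mL, 48 h) treated 24 h with α-synuclein (15 μM) or alamethicin (4 μM), alone or with a range of tetrapeptide concentrations. MTT read-out. Mean ± SEM of ≥3 independent experiments, 5 replicates per point.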

The test system of data set [5] is PC-12. The experiment in a line: Neuroprotective activity in rat PC12 cells assessed as inhibition of alamethicin-induced cell death after 24 hrs by MTT assay. The data set is classed as functional, cell-based. In short, it runs like this:
as §1

The nature of data set [6]: Binding affinity to amyloid beta (1 to 42) Try residue at position 1 assessed as change in fluorescence intensity. In short, it runs like this:
(§2)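 HFIP-pretreated Aβ42 or its Y-substituted analogue (5 μM nominal) was mixed with tetrapeptide (50 μM nominal), taken up in 60 mM NaOH (10% of volume), then diluted with 10 mM sodium phosphate pH 7.4 and spun briefly. Exact concentrations were set afterwards by AAA. Read-out: excitation 280 nm, emission 290–400 nm at 22°C, ≥10 immediate scans. Buffer-subtracted area per micromole was normalized to the analogue alone. Four independent experiments.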

The nature of data set [7]: Binding affinity to amyloid beta (1 to 42) Try residue at position 20 assessed as change in fluorescence intensity. In short, it runs like this: (§3)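 Aβ42 or Y-substituted analogue (5 μM final) mixed with tetrapeptide (50 μM final), HFIP-pretreated, dissolved in 60 mM NaOH (10% of volume) then diluted in 10 mM sodium phosphate pH 7.4. Spun 5,000 g 1 min, concentration confirmed post facto by AAA. Excitation 280 nm, emission 290–400 nm, 22°C, ≥10 scans of ~1 min right after preparation. Buffer subtracted, area under curve normalized to peptide alone. Four independent experiments, mean ± SEM.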

The nature of data set [8]: Binding affinity to amyloid beta (1 to 42) Try residue at position 30 assessed as change in fluorescence intensity. In short, it runs like this: as §3
Data set [9] can be described thus: Binding affinity to amyloid beta (1 to 42) Try residue at position 1 assessed as change in fluorescence intensity using C-terminus acetylated compound. In short, it runs like this: as §2
The nature of data set [10]: Binding affinity to amyloid beta (1 to 42) Try residue at position 1 assessed as change in fluorescence intensity using N-terminus amidated compound. In short, it runs like this: as §2
Data set [11] in a line: Binding affinity to amyloid beta (1 to 42) Try residue at position 42 assessed as change in fluorescence intensity. In short, it runs like this: as §3
Data set [12] can be described thus: Binding affinity to amyloid beta (1 to 42) Try residue at position 30 assessed as change in fluorescence intensity using N-terminus amidated compound. In short, it runs like this: as §2
A short description of data set [13]: Binding affinity to wild type amyloid beta (1 to 42) assessed as change in fluorescence intensity. In short, it runs like this: as §3
Data set [14] is described as follows: Binding affinity to amyloid beta (1 to 42) assessed as change in fluorescence intensity using C-terminus acetylated compound. In short, it runs like this: as §2
Data set [15] deals with PC-12. Nature of the data set: Neuroprotective activity in rat PC12 cells assessed as inhibition of staurosporine-induced cell death after 24 hrs by MTT assay.
The nature of data set [16]: Cytotoxicity against rat PC12 cells assessed as cell viability at 1 uM after 24 hrs by MTT assay. The class given is cell-based, PC-12. As to conditions: read-out: Activity.

Consider `CC[C@H](C)[C@H](NC(=O)[C@@H](NC(=O)[C@H](C)N)C(C)C)C(=O)N[C@@H](C)C(=O)O` (H-AVIA-OH), for which, in the data set with PC-12 [1], the Activity result was “Dose-dependent effect” and the IC50 (as a rule, the concentration needed to halve the response being measured) was determined as 53 µM. For the same molecule, in the data set with PC-12 [2], the 50% inhibitory concentration (IC50) turned out to be 22 µM.
Regarding `CC[C@H](C)[C@H](NC(=O)[C@@H](NC(=O)[C@@H](N)C(C)C)C(C)C)C(=O)N[C@@H](C)C(=O)O`, the Activity entry with PC-12 [1] is “Dose-dependent effect”. For the same molecule, the IC50 with PC-12 [1] was 21 µM. The result (in the data set on PC-12 [3]; with PC-12 [4]; in the data set on PC-12 [5]; in data set [7]; in data set [8]; in data set [11]) was inactive. Further, the result (in data set [13]; with PC-12 [15]) was inactive. In addition, the Flu intensity in [6] is 117%; in data set [9], 48%; in data set [10] it was 62%; in data set [12], 24%; in [14], 19%.
Regarding `CN[C@@H]1C[C@H]2O[C@@](C)([C@@H]1OC)n1c3ccccc3c3c4c(c5c6ccccc6n2c5c31)C(=O)NC4` [STAUROSPORINE], the viability at 24 h, 1 µM in data set [16] was found to be 100%.
As to `CC[C@H](C)[C@H](NC(=O)[C@H](C)NC(=O)[C@@H](N)C(C)C)C(=O)N[C@@H](C)C(=O)O` (H-VAIA-OH), in the data set on PC-12 [1], the Activity entry is “Dose-dependent effect” and the IC50 is 15 µM. For the same molecule, the IC50 in the data set on PC-12 [2] amounted to 14 µM.
The matching figures for `CC[C@H](C)[C@H](NC(=O)[C@@H](NC(=O)[C@@H](N)C(C)C)C(C)C)C(=O)N[C@@H](C)C(N)=O` (H-VVIA-NH2): “Dose-dependent effect”, 28 µM and 30 µM.
As to `CC[C@H](C)[C@H](NC(=O)[C@H](C)N)C(=O)N[C@H](C(=O)N[C@H](C(N)=O)C(C)C)C(C)C` (H-AIVV-NH2), the Activity result with PC-12 [1] was “Dose-dependent effect”.
`CC[C@H](C)[C@H](NC(=O)[C@H](C)N)C(=O)N[C@H](C(=O)N[C@H](C(=O)O)C(C)C)C(C)C` (H-AIVV-OH): the Activity result in the data set on PC-12 [1] was “Dose-dependent effect”.
